The text below walks through data of paper PMC11827156 (Malaria Journal, 2025).

Read-outs that look alike come from different tables or passages of the source.

What all share (type): cell-based, Plasmodium falciparum
Experiment [1] deals with P. falciparum 3D7. The conditions noted are these: 72 h; for IC50: asynchronous culture, 0.0019–2 µM, ± standard error of the mean; for reduction of P. falciparum parasitaemia by 50%: at the concentrations tested (0.0019–2 µM).
In experiment [2] the test system is P. falciparum 3D7. Briefly: Competition of TCAMS compounds. The conditions noted are these: for effect on the increase in parasitaemia promoted by melatonin: 2.5 nM compound with 100 nM melatonin; for effect on the increase in parasitaemia promoted by melatonin / effect on the increase in parasitaemia promoted by serotonin: 48 h; for effect on the increase in parasitaemia promoted by serotonin: 2.5 nM compound with 250 nM serotonin; for classification on the serotonin/melatonin pathway in the parasite: from effects in presence and absence of serotonin or melatonin. Summed up:
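Asynchronous P. falciparum 3D7 cultures (1% parasitaemia, 2% haematocrit) were given 2.5 nM test compound with or without 250 nM serotonin or 100 nM melatonin. Incubation was 48 h at 37 °C under mixed gas, with a DMSO solvent control. Cells were stained with SYBR Green-I (1:10,000) and MitoTracker Deep Red (50 nM) for 20 min at 37 °C, then parasitaemia was read by flow cytometry. Survival is relative to solvent; triplicate, 3 independent experiments.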

Experiment [3] concerns P. falciparum 3D7. Conditions: 48 h; for effect on parasitaemia compared with the control: 2.5 nM compound alone.
Setting [4] is: read-out: IC50 (nM) 3D7, Table 1.
Setting [5] is: Plasmodium falciparum, 3D7, 72 h, read-out: IC50 (nM) 3D7, Table 1.

On to `O=C(Nc1ccccc1)N(Cc1cccc(-c2cccc(CNCc3ccc4c(c3)OCO4)c2)c1)C1CCN(Cc2ccccc2)CC1` [TCMDC-140590, OC(= O)C(F)(F)F.O = C(Nc1ccccc1)N(Cc1cccc(c1)c1cccc(CNCc2ccc3OCOc3c2)c1)C1CCN(Cc2ccccc2)CC1], for which the half-maximal inhibitory concentration (IC50) in the experiment on P. falciparum 3D7 [1] (setting [4]) turned out to be 285 ± 144 nM. With `O=C1CCCN1CCCNCc1ccc(-c2ccc(-c3nc4cc(C(F)(F)F)ccc4[nH]3)s2)cc1` [TCMDC-132764, OC(= O)C(F)(F)F.FC(F)(F)c1ccc2[nH]c(nc2c1)-c1ccc(s1)-c1ccc(CNCCCN2CCCC2 = O)cc1], the IC50 in the experiment on P. falciparum 3D7 [1] (setting [4]) amounted to 259 ± 49.4 nM. With `COc1cc(C)nc2ccc(NC(=O)c3ccc(C(=O)Nc4ccc5nc(C)cc(OC)c5c4)cc3)cc12` [TCMDC-139502, COc1cc(C)nc2ccc(NC(= O)c3ccc(cc3)C(= O)Nc3ccc4nc(C)cc(OC)c4c3)cc12], in the experiment on P. falciparum 3D7 [1] (setting [4]), the concentration for half-maximal inhibition (IC50) came out at 98.2 ± 25.1 nM. In the case of `O=C(/C=C/c1ccc(Cl)c(Cl)c1)Nc1cccc(CN2CCC(c3c[nH]c4ccc(O)cc34)CC2)c1` [TCMDC-139634, Oc1ccc2[nH]cc(C3CCN(Cc4cccc(NC(= O)\C = C\c5ccc(Cl)c(Cl)c5)c4)CC3)c2c1], in the experiment with P. falciparum 3D7 [2], the “effect on the increase in parasitaemia promoted by melatonin” value (“effect on the increase … by melatonin” below) was “could inhibit the increase in parasitaemia promoted by melatonin thoroughly”, the “effect on the increase in parasitaemia promoted by serotonin” value (shortened to “effect on the increase … by serotonin”) is “able to inhibit the increase in parasitaemia” and the “classification on the serotonin/melatonin pathway in the parasite” value is reported as “potential partial agonists of this pathway in the parasite”. Moreover, in the experiment with P. falciparum 3D7 [1] (setting [4]), the IC50 turned out to be 346 ± 47.5 nM. Besides, the “effect on parasitaemia compared with the control” value with P. falciparum 3D7 [3] is “induced a significant increase in parasitaemia”. Turning to `O=C(NC1CCC(CN2CCC(c3c[nH]c4ccccc34)CC2)CC1)c1cc(-c2ccc(F)cc2F)ccc1O` (stereo not shown) [TCMDC-139894, Oc1ccc(cc1C(= O)NC1CCC(CN2CCC(CC2)c2c[nH]c3ccccc23)CC1)-c1ccc(F)cc1F], the “reduction of P. falciparum parasitaemia by 50%” value in the experiment with P. falciparum 3D7 [1] is “could not reduce P. falciparum parasitaemia by 50%”. In the case of `COc1ccc2[nH]cc(CCNC(C)=O)c2c1` [Melatonin, melatonin, reference compound], in the experiment on P. falciparum 3D7 [3] (100 nM), the “increase of P. falciparum parasitaemia compared with the control” value came out at 15.05%. Regarding `CCCCCC(C)C(C)c1cc(O)c2c(c1)OC(C)(C)CC2(O)c1ccnn1C` (stereo not shown) [TCMDC-131795, CCCCCC(C)C(C)c1cc(O)c2c(OC(C)(C)CC2(O)c2ccnn2C)c1], in the experiment on P. falciparum 3D7 [1] (setting [5]), the IC50 is 909 ± 65.1 nM.

In the case of `Cc1[nH]c2ccc(O)cc2c1C1CCN(CC2CCN(C(=O)/C=C/c3ccc(Cl)c(Cl)c3)CC2)CC1` [TCMDC-140219, Cc1[nH]c2ccc(O)cc2c1C1CCN(CC2CCN(CC2)C(= O)\C = C\c2ccc(Cl)c(Cl)c2)CC1], in the experiment on P. falciparum 3D7 [2], the “effect on the increase … by melatonin” value is recorded as “able to inhibit the increase in parasitaemia partially”, the “effect on the increase … by serotonin” value is “able to inhibit the increase in parasitaemia” and the “classification on the serotonin/melatonin pathway in the parasite” value is “potential full antagonists of the pathway”. In the experiment with P. falciparum 3D7 [1] (setting [4]), the half-inhibitory concentration (IC50) amounted to 101 ± 22.9 nM. In addition, in the experiment with P. falciparum 3D7 [3], the “effect on parasitaemia compared with the control” value is reported as “did not significantly affect parasitaemia compared with the control”.

Regarding `O=C(c1ccc(F)cc1)N1CCOC(CCN2CCC(c3ccccc3)CC2)(c2ccc(Cl)c(Cl)c2)C1` (stereo not shown) [TCMDC-135334, Fc1ccc(cc1)C(= O)N1CCOC(CCN2CCC(CC2)c2ccccc2)(C1)c1ccc(Cl)c(Cl)c1], the “reduction of P. falciparum parasitaemia by 50%” value in the experiment with P. falciparum 3D7 [1] is “could not reduce P. falciparum parasitaemia by 50%”. In the case of `CC[C@H](NC(=O)c1c(CC2CCN(CC(C)=O)CC2)c(-c2ccccc2)nc2ccccc12)c1ccccc1` [TCMDC-141946, CC[C@H](NC(= O)c1c(CC2CCN(CC(C) = O)CC2)c(nc2ccccc12)-c1ccccc1)c1ccccc1], the IC50 with P. falciparum 3D7 [1] (setting [4]) is 215 ± 27.9 nM. For `Fc1ccc2[nH]c(-c3cccc(-c4ccc(CN5CCN(c6ccncc6)CC5)cc4)c3)nc2c1` [TCMDC-132918, OC(= O)C(F)(F)F.Fc1ccc2[nH]c(nc2c1)-c1cccc(c1)-c1ccc(CN2CCN(CC2)c2ccncc2)cc1], in the experiment with P. falciparum 3D7 [1] (setting [4]), the IC50 amounted to 68.4 ± 6.93 nM.

Turning to `COc1cc2nc(NCCc3ccccc3)nc(N(C)Cc3ccccc3)c2cc1OC` [TCMDC-135385, COc1cc2nc(NCCc3ccccc3)nc(N(C)Cc3ccccc3)c2cc1OC], in the experiment with P. falciparum 3D7 [2], the “effect on the increase … by melatonin” value is listed as “unable to block their effects on the erythrocyte cycle” and the “effect on the increase … by serotonin” value is “unable to prevent the effect of the neurotransmitter on P. falciparum parasitaemia”. The IC50 with P. falciparum 3D7 [1] (setting [5]) came out at 1210 ± 315 nM. Further, the “effect on parasitaemia compared with the control” value with P. falciparum 3D7 [3] is reported as “induced a significant increase in parasitaemia”. `COc1ccc(CN2C(=S)N(Cc3ccccc3)C(=O)C2CC(=O)Nc2ccccc2)cc1OC` (stereo not shown) [TCMDC-123874, COc1ccc(CN2C(CC(= O)Nc3ccccc3)C(= O)N(Cc3ccccc3)C2 = S)cc1OC]: in the experiment on P. falciparum 3D7 [1] (setting [4]), the IC50 was found to be 759 ± 131 nM. Consider `NCCc1c[nH]c2ccc(O)cc12` [Serotonin, serotonin, reference compound], for which the “increase of P. falciparum parasitaemia compared with the control” value with P. falciparum 3D7 [3] (250 nM) is listed as 11.86%. `Brc1ccc(Nc2nc(NCc3ccccc3)c3ccccc3n2)cc1` [TCMDC-124574, Brc1ccc(Nc2nc(NCc3ccccc3)c3ccccc3n2)cc1]: in the experiment with P. falciparum 3D7 [1] (setting [5]), the IC50 is 619 ± 213 nM. For `COc1ccc2ncc(F)c([C@H](O)CN3CCC(NCc4ccc5c(c4)NC(=O)CO5)CC3)c2c1` [TCMDC-135829, Cl.COc1ccc2ncc(F)c([C@H](O)CN3CCC(CC3)NCc3ccc4OCC(= O)Nc4c3)c2c1], in the experiment on P. falciparum 3D7 [1] (setting [4]), the IC50 worked out at 336 ± 176 nM. `COc1cc2nc(NCCc3ccccc3)nc(NCc3cnn(C)c3C)c2cc1OC` [TCMDC-135459, COc1cc2nc(NCCc3ccccc3)nc(NCc3cnn(C)c3C)c2cc1OC]: in the experiment with P. falciparum 3D7 [2], the “effect on the increase … by melatonin” value is “unable to block their effects on the erythrocyte cycle” and the “effect on the increase … by serotonin” value is listed as “unable to prevent the effect of the neurotransmitter on P. falciparum parasitaemia”. The IC50 with P. falciparum 3D7 [1] (setting [5]) stood at 287 ± 24.2 nM. Besides, the “effect on parasitaemia compared with the control” value in the experiment on P. falciparum 3D7 [3] is reported as “induced a significant increase in parasitaemia”. For the compound `COc1cc(NC(=O)N2CCOC(CCN3CCC4(CCc5ccccc54)CC3)(c3ccc(Cl)c(Cl)c3)C2)cc(OC)c1OC` (stereo not shown) [TCMDC-135346, COc1cc(NC(= O)N2CCOC(CCN3CCC4(CCc5ccccc45)CC3)(C2)c2ccc(Cl)c(Cl)c2)cc(OC)c1OC], the IC50 with P. falciparum 3D7 [1] (setting [4]) turned out to be 75.5 ± 18.2 nM. With `CCN(CCNc1nc(NCCc2cnc[nH]2)nc(N(CCC#N)Cc2ccccc2)n1)c1cccc(C)c1` [TCMDC-139258, CCN(CCNc1nc(NCCc2cnc[nH]2)nc(n1)N(CCC#N)Cc1ccccc1)c1cccc(C)c1], in the experiment with P. falciparum 3D7 [1] (setting [5]), the IC50 was determined as 216 ± 15.4 nM. `COc1cc2nc(NCCc3ccccc3)nc(NCc3cc(C)no3)c2cc1OC` [TCMDC-135435, COc1cc2nc(NCCc3ccccc3)nc(NCc3cc(C)no3)c2cc1OC]: in the experiment with P. falciparum 3D7 [2], the “effect on the increase … by melatonin” value is listed as “able to inhibit the increase in parasitaemia partially” and the “effect on the increase … by serotonin” value is recorded as “unable to prevent the effect of the neurotransmitter on P. falciparum parasitaemia”. Also, the IC50 in the experiment on P. falciparum 3D7 [1] (setting [5]) turned out to be 734 ± 162 nM. Moreover, in the experiment on P. falciparum 3D7 [3], the “effect on parasitaemia compared with the control” value was “did not significantly affect parasitaemia compared with the control”. In the case of `Clc1ccc2nccc(N3CCC(CN4CCC(c5c[nH]c6ccccc56)CC4)CC3)c2c1` [TCMDC-134281, OC(= O)C(F)(F)F.Clc1ccc2nccc(N3CCC(CN4CCC(CC4)c4c[nH]c5ccccc45)CC3)c2c1], in the experiment with P. falciparum 3D7 [1] (setting [4]), the IC50 worked out at 72.9 ± 10 nM. Regarding `O=c1c(NCCCN(Cc2ccc(F)cc2)c2ccccn2)c(NCc2ccncc2)c1=O` [TCMDC-142310, Fc1ccc(CN(CCCNc2c(NCc3ccncc3)c(= O)c2 = O)c2ccccn2)cc1], in the experiment with P. falciparum 3D7 [2], the “effect on the increase … by melatonin” value is listed as “able to inhibit the increase in parasitaemia partially”, the “effect on the increase … by serotonin” value is “able to inhibit the increase in parasitaemia” and the “classification on the serotonin/melatonin pathway in the parasite” value was “potential partial agonists of this pathway in the parasite”. Also, in the experiment with P. falciparum 3D7 [1] (setting [4]), the IC50 is 100 ± 23.6 nM. For the same compound, the “effect on parasitaemia compared with the control” value in the experiment with P. falciparum 3D7 [3] is recorded as “induced a significant increase in parasitaemia”. With `Cc1cc(NC(=O)NCCN2CCC(NC(=O)c3ccc(Cl)cc3)CC2)c2ccccc2n1` [TCMDC-136171, Cc1cc(NC(= O)NCCN2CCC(CC2)NC(= O)c2ccc(Cl)cc2)c2ccccc2n1], the IC50 in the experiment on P. falciparum 3D7 [1] (setting [4]) stood at 110 ± 46.2 nM. As to `Cn1nccc1C(=O)NCCNCc1ccc(-c2ccc(-c3nc4cc(C(F)(F)F)ccc4[nH]3)s2)cc1` [TCMDC-133018, OC(= O)C(F)(F)F.Cn1nccc1C(= O)NCCNCc1ccc(cc1)-c1ccc(s1)-c1nc2cc(ccc2[nH]1)C(F)(F)F], the IC50 in the experiment with P. falciparum 3D7 [1] (setting [4]) came to 284 ± 125 nM. `COc1ccc(C2CC(=O)C3=C(C2)NC(C)=C(C(=O)OC(C)C)C3c2cccc(O)c2)cc1OC` (stereo not shown) [TCMDC-125636, COc1ccc(cc1OC)C1CC(= O)C2 = C(C1)NC(C) = C(C2c1cccc(O)c1)C(= O)OC(C)C]: in the experiment with P. falciparum 3D7 [1] (setting [4]), the IC50 stood at 80.2 ± 18.9 nM. On to `COc1cc(NC(=O)N2CCOC(CCN3CCC4(CCc5ccccc54)CC3)(c3ccc(Cl)c(Cl)c3)C2)cc(OC)c1` (stereo not shown) [TCMDC-135338, COc1cc(NC(= O)N2CCOC(CCN3CCC4(CCc5ccccc45)CC3)(C2)c2ccc(Cl)c(Cl)c2)cc(OC)c1], for which the IC50 in the experiment on P. falciparum 3D7 [1] (setting [4]) is 442 ± 78.8 nM. Consider `CCOc1ccc(C(=O)N2CCOC(CCN3CCC(c4ccccc4)CC3)(c3ccc(Cl)c(Cl)c3)C2)cc1` (stereo not shown) [TCMDC-135344, CCOc1ccc(cc1)C(= O)N1CCOC(CCN2CCC(CC2)c2ccccc2)(C1)c1ccc(Cl)c(Cl)c1], for which the IC50 in the experiment with P. falciparum 3D7 [1] (setting [4]) came to 462 ± 185 nM. In the case of `COc1ccc(NC(=O)[C@H](CC(C)C)Nc2cc(C)nc(NCCc3ccccc3)n2)cc1` [TCMDC-134778, OC(= O)C(F)(F)F.COc1ccc(NC(= O)[C@H](CC(C)C)Nc2cc(C)nc(NCCc3ccccc3)n2)cc1], the IC50 in the experiment with P. falciparum 3D7 [1] (setting [4]) came to 497 ± 99.5 nM.

As a reminder, the IC50 is the point on the concentration scale where inhibition reaches its midpoint.
